Screens: PubChem BioAssay, several laboratories
hERG rescue = hERG rescue from dofetilide block, primary screen, cell-based, CHO-hERG, FluxOR thallium flux, dofetilide IC70 | activation (rescue from dofetilide block), less the hit threshold, % at 10 µM | 310,000 compounds, 0.51% hits | dofetilide IC70 present | Voltage-gated inwardly rectifying potassium channel KCNH2 (Homo sapiens), Q12809;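 active means activation above the mean of controls blocked by dofetilide plus 5 SD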;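 further: thallium influx through hERG after potassium depolarization seen as dye fluorescence rise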
KCC2 mod = KCC2 cotransporter modulators, thallium flux, primary screen, cell-based, HEK293 KCC2, FluoZin-2 fluorescence, MLSMR | Solute carrier family 12 member 5 (Homo sapiens), Q9H2X9 | KCC2 cells, thallium flux FluoZin-2 fluorescence | B-score of Tl+ flux slope (higher = more flux/activation; lower = inhibition) at 10 µM | 190,000 compounds, 2.2% hits;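 active means thallium flux slope and its plate-corrected score both differing from the plate sample mean at a set confidence after two filtering rounds, in either direction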;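 further: slope of fluorescence scaled to starting intensity during 10 to 20 s after thallium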
KCNK9 inh = KCNK9 potassium channel inhibitors, primary screen, HEK293 cells, thallium flux; FluxOR thallium flux fluorescence; hits give low values; B-score at 10 µM; Potassium channel subfamily K member 9 (Homo sapiens), Q9NPC2; 310,000 compounds, 1.2% hits;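 active means ratio B-score over 3 SD below the library mean, with starting fluorescence within 5 SD of its mean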;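 further: negative B-score means less thallium flux so channel inhibition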
KCNK3 inh = human KCNK3 channel inhibitors, primary screen, CHO cells, FluxOR thallium flux, B-score. B-score at 10 µM. AID 602410, 2012. FluxOR fluorescence; hits give low values. 340,000 compounds, 0.84% hits. Potassium channel subfamily K member 3 (Homo sapiens), O14649;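 active means B-score under library mean minus 4 SD, starting fluorescence ratio at most library mean plus 5 SD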;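 further: more negative B-score means stronger inhibition of thallium flux through KCNK3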
KCNQ1 act = potentiators or activators of KCNQ1 channel, primary screen, cell-based, thallium flux, high-throughput; CHO-K1 KCNQ1, thallium flux FluxOR fluorescence; hits give high values; 310,000 compounds, 0.35% hits; AID 2648, 2010; B-score at 10 µM;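 active means fluorescence ratio B-score, a plate-corrected score, at least three library SD, with initial intensity B-score within 5 SD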
Target sequence (P51787 whole entry, looked up): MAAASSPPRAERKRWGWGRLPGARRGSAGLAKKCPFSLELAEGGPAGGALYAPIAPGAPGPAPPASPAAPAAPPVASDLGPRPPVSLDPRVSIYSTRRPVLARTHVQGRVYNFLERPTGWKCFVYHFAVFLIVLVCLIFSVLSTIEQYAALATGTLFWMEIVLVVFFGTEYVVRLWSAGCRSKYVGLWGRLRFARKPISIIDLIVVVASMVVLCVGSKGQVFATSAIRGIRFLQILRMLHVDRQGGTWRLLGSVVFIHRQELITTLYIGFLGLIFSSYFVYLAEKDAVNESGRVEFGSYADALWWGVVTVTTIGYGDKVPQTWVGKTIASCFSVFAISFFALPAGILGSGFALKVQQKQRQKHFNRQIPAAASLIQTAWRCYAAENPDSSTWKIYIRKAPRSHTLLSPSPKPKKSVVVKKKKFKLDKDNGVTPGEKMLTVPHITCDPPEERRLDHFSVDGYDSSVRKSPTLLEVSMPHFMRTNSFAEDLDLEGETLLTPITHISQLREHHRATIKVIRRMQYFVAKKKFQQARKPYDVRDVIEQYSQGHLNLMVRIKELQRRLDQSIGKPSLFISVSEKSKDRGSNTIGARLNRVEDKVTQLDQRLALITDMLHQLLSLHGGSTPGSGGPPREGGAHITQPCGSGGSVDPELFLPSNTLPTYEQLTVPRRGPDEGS
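Doses: Single concentration per compound, DMSO matched to controls | Test system: KCNQ1-transfected CHO-K1 cells | Timing: 90 min dye loading and 20 min compound exposure, both at room temperature | Measured by: Kinetic FluxOR thallium fluorescence, 10-s 1-Hz baseline, 110-s post-stimulus read | Medium: Assay buffer with matched DMSO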
KCNQ1 block = inhibitors of human KCNQ1 channel, primary screen, cell-based, thallium flux, high-throughput. CHO-K1 KCNQ1, FluxOR thallium flux fluorescence; hits give high values. 310,000 compounds, 1.3% hits. Potassium voltage-gated channel subfamily KQT member 1 (Homo sapiens), P51787. B-score at 10 µM;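 active means compounds whose thallium flux B-score, printed positive for inhibition, exceeds three library SD while starting fluorescence stays within three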;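 further: channel opened by potassium depolarization with thallium stimulus after 20 min compound exposure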
* marks the source's active call; other numbers are inactive results; i = inactive; · = no result shown. Hits are enriched below; roughly 4.1% of the tested compounds scored in any of these assays.

SMILES	hERG rescue	KCC2 mod	KCNK9 inh	KCNK3 inh	KCNQ1 act	KCNQ1 block
COc1ccc(-c2sc3ccc(-c4ccc5c(c4)OCO5)cc3c2-c2ccc(OC)nc2)cc1	·	·	·	i	·	·
Cc1nc2nc(SCC(=O)NCCCN3CCCC(C)C3)nn2c(C)c1Cc1ccccc1Cl (centres undefined)	-5.2	·	i	i	i	i
CCOC(=O)c1ccc(N2C(=O)c3n[nH]c(C)c3C2c2ccccc2)cc1 (centres undefined)	-3.5	0.149	i	i	i	i
CCN(CC(=O)Nc1c(F)cccc1F)C(=O)C1=COCCO1	-10.9	·	i	i	i	i
CN1CCN(C(=O)c2cnn3c(C(F)(F)F)cc(-c4cccs4)nc23)CC1	-5.4	-0.126	i	i	i	i
CC(=O)Nc1ccc(NC(=O)c2ccccc2Nc2ccccc2)cc1	-4.0	·	i	i	i	i
COc1ccc(NC(=O)c2cc([N+](=O)[O-])ccc2O)cc1	-7.7	-3.28*	i	i	i	i
O=C(Cc1nc2ccccc2[nH]1)c1cccc([N+](=O)[O-])c1	-16.5	-0.000124	i	i	i	8*
COCCN(C)Cc1nc(C(c2ccccc2)c2ccccc2)no1	-5.3	·	i	i	i	i
Cc1cccc2sc(NC(=O)CN(C)S(=O)(=O)c3ccc(Br)s3)nc12	-6.2	0.812	i	-9.91*	i	i
CC(c1nnnn1C(C)(C)C)N(Cc1cccnc1)Cc1ccccc1Cl (centres undefined)	-8.5	0.562	i	i	i	i
O=C(NC(=S)Nc1ccccc1N1CCCC1)c1ccccc1Br	13.6*	·	i	i	16*	i
O=C(/C=C/c1cn(-c2ccccc2)nc1-c1cccc(Cl)c1)N1CCN(c2ccccn2)CC1	-23.4	-1.47	i	i	i	7*
Cc1ccccc1-n1c2nc(=O)n(C)c(=O)c-2cc2ccccc21	-1.1	1.36	i	i	i	7*
O=C(COC(=O)c1cc(S(=O)(=O)N2CCCC2)ccc1O)Nc1ccccc1Br	·	·	·	i	·	·
CC1CCc2c(sc3[nH]c(=S)n(C)c(=O)c23)C1 (centres undefined)	52.4*	·	i	i	74*	i
CC(C)(O)CN(CCCNC(=S)Nc1ccccc1)C(=S)Nc1ccccc1	·	·	·	i	·	·
O=C(O)CC/C(=C\c1cc([N+](=O)[O-])ccc1Cl)c1nc2ccccc2s1	-17.3	-10.3*	i	i	i	i
COc1cccc(C2c3[nH]c4ccccc4c3CCN2CCCn2cccn2)c1 (centres undefined)	-8.3	·	i	i	i	i
Cc1ccc(NC(=O)Nn2cnnc2)cc1	-6.6	·	i	i	i	i
O=C1C2C3CCC(C3NCc3ccccc3)C2C(=O)N1Cc1ccccc1 (centres undefined)	-23.4	0.319	i	i	i	6*
O=C(N/N=C/c1sc(N2CCOCC2)nc1-c1ccccc1)c1ccc(O)cc1	-12.2	-1.33	i	i	i	7*
O=C(Nc1cccc(NC(=O)c2ccccc2[N+](=O)[O-])n1)c1ccccc1[N+](=O)[O-]	-12.1	·	i	-9.54*	i	i
C=C1C(=O)C=C2CN(C(=O)c3ccccc3)[C@@](Cc3ccc(F)cc3)(C(=O)OC)[C@@H]12	-26.2	-1.07	i	i	17*	i
COc1ccc(S(=O)(=O)N(C)C)cc1NCC(=O)Nc1cccc2ccccc12	-14.5	·	-7.37*	i	i	i
CC(=Nc1ccccc1)C1=C(O)C(Cc2ccccc2)NC1=O (centres undefined)	·	·	·	i	·	·
Cc1nnc(NC(=O)CCC(=O)N2CCN(S(=O)(=O)c3cc([N+](=O)[O-])ccc3C)CC2)s1	·	·	·	i	·	·
